# Screening data: PubChem BioAssay, Sanford-Burnham Center for Chemical Genomics
# APJ ag: APJ receptor agonism; CHO-K1 APJ PathHunter beta-arrestin, luminescence; 0% DMSO wells, 100% apelin; activation, % at 20 µM; P35414; 0.11% of 330,000 active; AID 2520;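 active means activation more than six SD over the plate average, tested at 20 µM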;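 further: 0% = DMSO alone and 100% = apelin-13 at 10 nM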
#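 assay system = CHO-K1 APJ beta-arrestin complementation cell line | input = cell density 1000 per well | dosing = compound 20 µM once, DMSO 1% | timing = compound 90 min 25 °C, reagent 1 h | measured by = luminescence from split beta-galactosidase complementation, Galacton Star/Emerald II substrate | read-out basis = APJ agonist activity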
# APOBEC3A inh: inhibitors of human APOBEC3A DNA deaminase. P31941. recombinant A3A, FAM/TAMRA ssDNA deamination fluorescence. inhibition, % at 20 µM. 0.41% of 330,000 active. AID 493011;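 active means at least 40% inhibition at 20 µM here, with at most 30% in a related deaminase screen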;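 further: plate controls were A3A with DMSO for no effect and wells lacking A3A enzyme for full effect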
# Target sequence (P31941 whole entry, looked up): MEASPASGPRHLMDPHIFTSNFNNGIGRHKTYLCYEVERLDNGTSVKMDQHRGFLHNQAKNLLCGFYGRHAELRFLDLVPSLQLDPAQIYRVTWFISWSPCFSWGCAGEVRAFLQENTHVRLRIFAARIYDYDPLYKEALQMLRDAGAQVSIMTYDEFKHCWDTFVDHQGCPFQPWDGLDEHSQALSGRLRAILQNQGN
# APOBEC3G inh: inhibitors of human APOBEC3G DNA deaminase. recombinant A3G, ssDNA deamination FAM/TAMRA fluorescence. Q9HC16. 0.28% of 330,000 active. inhibition, % at 20 µM. AID 493012;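 active means inhibition of at least 40% at 20 µM, with no more than 30% in the related APOBEC3A deaminase screen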;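 further: plate controls were DMSO wells with A3G for no effect and wells lacking A3G enzyme for full effect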
# CXCR6 inh: CXCR6 (human) receptor inhibition; 0.36% of 360,000 active; O00574; CHO-K1 PathHunter CXCR6 beta-arrestin, luminescence; inhibition, % at 20 µM; in the data active means inhibition above about 34%, passing the limit was not always enough;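 further: antagonist mode with CXCL16 agonist at 10 nM final; 0% = 10 nM CXCL16 with DMSO and 100% = unstimulated wells without agonist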
# Target sequence (O00574 whole entry, looked up): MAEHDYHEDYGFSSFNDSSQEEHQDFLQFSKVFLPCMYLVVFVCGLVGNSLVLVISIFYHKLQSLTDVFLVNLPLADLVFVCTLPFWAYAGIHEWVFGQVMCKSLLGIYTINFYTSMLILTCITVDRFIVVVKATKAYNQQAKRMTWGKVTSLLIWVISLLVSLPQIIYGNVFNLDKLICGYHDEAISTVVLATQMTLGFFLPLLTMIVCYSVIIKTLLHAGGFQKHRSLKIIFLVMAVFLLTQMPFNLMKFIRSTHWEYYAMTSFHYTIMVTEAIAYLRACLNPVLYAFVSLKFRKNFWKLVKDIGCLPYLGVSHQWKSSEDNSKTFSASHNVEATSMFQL
# CCR6 antag: antagonists of human CCR6 receptor; 0.49% of 340,000 active; AID 493098; inhibition, % at 20 µM; CHO-K1 CCR6 PathHunter beta-arrestin, luminescence, CCL20-stimulated; P51684;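 active means compounds whose inhibition of the agonist-driven luminescence signal at 20 µM reaches about 50%, limit read from the data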;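 further: cells stimulated with CCL20 at 14 nM final; plate controls were DMSO with CCL20 for no effect and DMSO without agonist for full effect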
# APJ antag: blocks the human apelin receptor APJ; inhibition, % at 20 µM; P35414; 0.32% of 330,000 active; CHO-K1 APJ beta-arrestin complementation, luminescence;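 active means inhibition above about 40% at 20 µM, limit read from the data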;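 further: cells challenged with 10 nM apelin-13 agonist together with compound; plate controls were apelin-13 plus DMSO wells for no effect and DMSO wells lacking apelin-13 for full effect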
# APOBEC3A confirm: confirmation of human APOBEC3A DNA deaminase inhibitors | 63% of 1,400 active | recombinant A3A, ssDNA deaminase UDG fluorescence assay | shares compounds with APOBEC3A inh | inhibition, % at 20 µM;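 active means inhibition reaching a set limit, 80% of the first screen's cutoff, at 20 µM in any replicate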;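 further: plate controls were DMSO wells with A3A for no effect and wells lacking A3A enzyme for full effect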
# UDG A3A counter: UDG inhibition in APOBEC3A counter-screen; shares compounds with APOBEC3A inh; UDG counterscreen, FAM/TAMRA uracil oligo fluorescence; inhibition, % at 20 µM; 1,000 tested, under 10 active; AID 504714; call rule not given here
# An asterisk follows results filed as active; x = not tested or not shown. This is a sample that favours compounds with a hit; in the whole collection about 1.4% have one here.
SMILES,APJ ag,APOBEC3A inh,APOBEC3G inh,CXCR6 inh,CCR6 antag,APJ antag,APOBEC3A confirm,UDG A3A counter
Cc1cc(/C=C(/C#N)c2nc3ccccc3[nH]2)c(C)n1-c1cc(C(=O)O)cc(C(=O)O)c1,-1,49*,22,-14,2,-23,41*,-4
COCCN1Cc2cccc(C(=O)NCc3ccccc3OC)c2C1=O,-3,96*,-1,-3,14,-11,-1,-4
COc1ccccc1NS(=O)(=O)c1cc(NC(=O)c2ccc(NC(C)=O)cc2)ccc1N1CCOCC1,x,x,x,1,5,x,x,x
O=C(Cc1ccc(S(=O)(=O)N2CCOCC2)s1)Nc1nc2c(s1)CCCC2,-3,78*,19,3,11,-3,73*,1
CC(C)COC(=O)N1CCCC1C(=O)Nc1nccs1 (stereo unspecified),0,54*,22,-3,9,-5,27,x
COc1cc2c(cc1OC)C(C)N(C(=S)NC(=O)c1ccccc1)CC2 (stereo unspecified),-3,-1,-8,7,8,18,x,x
CCOc1ccc(NC(=O)CSCc2cnn(-c3ccccc3)c2-n2cccc2)cc1,-3,-3,-10,10,5,-11,x,x
CN(C)CCN(Cc1ccccc1)C(=O)[C@H](Cc1ccccc1)N1C(=O)c2ccccc2C1=O,0,42*,2,14,-8,6,24,x
COc1ccc(CNC(=O)c2cccc(S(=O)(=O)N3CCN(C)CC3)c2)cc1,-4,-4,-9,0,10,12,x,x
N#C/C(=C/C1=C(N2CCOCC2)C(=C/c2ccc(Cl)cc2)/CC1)C(=O)Nc1ccccc1F,x,x,x,20,30,x,x,x
C=CCn1c(CNC(=O)c2cccs2)nnc1SCC(=O)Nc1ccc(C(=O)O)cc1,-2,48*,6,0,2,-2,4,x
COc1ccc(C(=O)N[C@H](C(=O)NCc2cccs2)C(C)C)cc1,-1,40*,-4,-4,9,-10,12,-1
O=C(CSc1nnc(-c2ccncc2)n1-c1ccccc1)N1CCN(c2ccc(Cl)cc2)CC1,-2,44*,15,2,6,7,65*,0
COc1ccc(N2CC(C(=O)Nc3nnc(SCC(=O)NC(C)(C)C)s3)CC2=O)cc1 (stereo unspecified),-3,48*,12,-6,5,-3,8,x
CC(NS(=O)(=O)c1cccc(C(=O)N(C)Cc2ccc(N3CCOCC3)cc2)c1)c1ccccc1 (stereo unspecified),x,x,x,1,12,x,x,x
COc1ccc(NC(=O)CN(C)C(=O)c2cccc(S(=O)(=O)N3CCN(C)CC3)c2)cc1,-4,55*,7,4,3,14,16,x
O=C(NCCc1ccccc1)C1CC(=O)N(c2ccc3c(c2)OCCO3)C1 (stereo unspecified),-4,-3,-13,-4,4,-3,x,x
C[C@H]1CN([C@@H](C)CO)C(=O)CCCn2nncc2CO[C@H]1CN(C)C(=O)Nc1cccc2ccccc12,x,x,x,-2,x,x,x,x
COC(=O)C1=C(C)N(Cc2ccccc2)C(=NCCc2cccnc2)N[C@H]1c1ccc(Br)cc1,-1,45*,12,-1,10,13,54*,2
COc1ccc(OC)c(NS(=O)(=O)c2cccs2)c1,-2,62*,-5,-8,8,1,-1,3
CCC(C)N(C(=O)c1csnn1)C(C(=O)NC(C)(C)C)c1ccccc1 (stereo unspecified),-3,62*,-4,-4,-6,10,-9,0
CC(=NNC(=S)Nc1ccccc1)c1ccccn1,x,x,x,-10,x,x,x,x
CC(C)N1CC(O)=C(c2ccccc2)C1=N,-2,74*,-3,-1,11,-15,-1,4
O=C(O)c1cccc(-c2ccc(/C=C3/SC(=Nc4ccccc4)N(Cc4cccnc4)C3=O)o2)c1,0,52*,20,-1,17,2,33*,2
Cc1ccc(S(=O)(=O)/N=C2/NC(=O)/C(=C\c3ccco3)S2)cc1,-1,19,10,4,3,-9,x,x
SMILES,APJ ag,APOBEC3A inh,APOBEC3G inh,CXCR6 inh,CCR6 antag,APJ antag,APOBEC3A confirm,UDG A3A counter
COc1cccc(CNC(=O)c2cccc(S(=O)(=O)N3CCN(C)CC3)c2)c1,5,68*,12,8,-22,5,50*,1
Fc1ccc(Sc2ccccc2CNC2=NCCN2)cc1,-1,32,18,2,17,5,x,x
N#CCC(=O)N/N=C/c1cn(Cc2ccccc2C#N)c2ccccc12,-2,56*,18,-6,-3,14,72*,3
CN(C(=O)COC(=O)CSCc1cccc(Cl)c1)c1c(N)n(Cc2ccccc2)c(=O)[nH]c1=O,-3,10,-1,3,2,-21,x,x
COc1ccccc1CN1CC(C(=O)NCC2(O)CCCCC2)CCC1=O (stereo unspecified),x,x,x,-8,x,x,x,x
OC(c1ccc(F)c(F)c1)c1nc(-c2cnc3ccccc3c2)cs1 (stereo unspecified),x,x,x,-5,x,x,x,x
CC1=C(C(=O)OCc2ccccc2)C(c2ccccc2Br)NC(=O)N1 (stereo unspecified),-2,-2,1,-2,-7,-8,x,x
O=C(NCc1ccc2c(c1)OCO2)c1cc(-n2cnnc2)ccc1Cl,-1,57*,12,-1,5,-3,72*,-1
CCOc1ccc2nc(NC(=O)CSC3=NCCS3)sc2c1,-5,-13,-4,-8,-20,15,x,x
CCCCCn1ccc(=N)cc1,-1,62*,28,15,-3,15,72*,-3
COc1nc(OC)nc(Oc2ccc(Cl)cc2[N+](=O)[O-])n1,1,5,-2,-11,-3,-15,x,x
CC(C)[C@H](NC(=O)c1ccco1)C(=O)OCc1cc(=O)n2c(n1)sc1ccccc12,4,63*,17,-3,6,-6,39*,-2
Cc1ccc(CNS(=O)(=O)c2ccc(Cl)s2)cc1,x,x,x,-8,x,x,x,x
O=C(O)c1cc(-c2ccc(/C=C3\NC(=O)N(c4ccccc4)C3=O)o2)ccc1Cl,-1,58*,18,2,11,5,35*,-3
